Laboratory results taken from ChEMBL document CHEMBL1221318, “Two distinct classes of novel pyrazolinecarboxamides as potent cannabinoid CB1 receptor agonists” (Bioorg Med Chem Lett, 2010).
Active and inactive are the calls of the source. No cut-off for these calls is given here.

Key:
Cannabinoid receptor 1 [1] = biological target: T1, Cannabinoid receptor 1 (Homo sapiens, UniProt P21554); assay: Displacement of [3H]CP-55940 from human recombinant CB1 receptor expressed in CHO cells; assay type: cell-based
T1 sequence (P21554 whole entry): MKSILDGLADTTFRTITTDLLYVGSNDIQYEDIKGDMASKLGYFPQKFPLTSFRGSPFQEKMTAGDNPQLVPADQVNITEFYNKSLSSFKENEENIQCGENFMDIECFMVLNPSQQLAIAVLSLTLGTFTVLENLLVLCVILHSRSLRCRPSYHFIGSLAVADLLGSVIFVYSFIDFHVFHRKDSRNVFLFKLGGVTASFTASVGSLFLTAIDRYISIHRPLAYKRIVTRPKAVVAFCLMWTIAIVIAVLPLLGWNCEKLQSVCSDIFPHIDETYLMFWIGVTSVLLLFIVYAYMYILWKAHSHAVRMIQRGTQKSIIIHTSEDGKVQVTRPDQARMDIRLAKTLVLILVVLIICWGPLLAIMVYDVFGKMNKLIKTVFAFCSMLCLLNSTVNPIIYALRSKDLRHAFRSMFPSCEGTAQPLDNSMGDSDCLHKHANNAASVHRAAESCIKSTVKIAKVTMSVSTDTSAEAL

Cannabinoid receptor 2 [2] = biological target: T2, Cannabinoid receptor 2 (Homo sapiens, UniProt P34972); assay: Displacement of [3H]CP-55940 from human recombinant CB2 receptor expressed in CHO cells; assay type: cell-based
T2 sequence (P34972 whole entry): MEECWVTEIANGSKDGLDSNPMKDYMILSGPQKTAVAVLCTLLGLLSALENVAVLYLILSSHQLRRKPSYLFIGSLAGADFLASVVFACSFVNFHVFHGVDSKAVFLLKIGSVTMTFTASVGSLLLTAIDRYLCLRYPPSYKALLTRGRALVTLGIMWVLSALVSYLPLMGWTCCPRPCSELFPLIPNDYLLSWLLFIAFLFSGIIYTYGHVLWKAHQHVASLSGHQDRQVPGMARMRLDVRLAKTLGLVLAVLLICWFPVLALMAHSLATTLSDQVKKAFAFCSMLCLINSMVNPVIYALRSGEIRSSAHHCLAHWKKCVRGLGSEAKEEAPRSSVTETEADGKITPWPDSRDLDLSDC

Cannabinoid receptor 1 [3] = biological target: T1, Cannabinoid receptor 1; assay: Agonist activity at human recombinant CB1 receptor expressed in CHO cells assessed as effect on CP-55940 induced PLA2 activation by [3H]arachidonic acid release assay; assay type: functional, cell-based; details: for Kb: read-out: pA2 (converted)
Cannabinoid receptor 2 [4] = biological target: T2, Cannabinoid receptor 2; assay: Inverse agonist activity at human recombinant CB2 receptor expressed in CHOK1 cells assessed as effect on forskolin-stimulated adenylate cyclase activity by cAMP accumulation assay; assay type: functional, cell-based, CHO-K1
Method in brief: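 CHO-K1 cells expressing human CB2, grown in serum-supplemented medium with glutamine, Hygromycin B and G418 at 37 °C, 5% CO2. Confluent cells loaded with [3H]adenine for 2 h, then 20 min in PBS with 1 mM IBMX and 3×10^-7 M forskolin ± compound (10^-10–10^-6 M). Stopped with TCA; [3H]cAMP/[3H]ATP separated on Dowex/alumina, scintillation counted, basal subtracted; […], two independent experiments in triplicate.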

Rattus norvegicus = assay: Neuroprotective activity in Lewis rat assessed as reduction of experimental autoallergic encephalomyelitis-induced motor deficits at 20 mg/kg, po qd for 11 days; assay type: functional, organism-based; set-up: dose 20 mg/kg
Method in brief: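 Male Lewis rats, 175–225 g, inoculated day 0 by subcutaneous hind-paw injection, under isoflurane, of a saline emulsion of complete Freund adjuvant, M. tuberculosis H37RA and guinea pig myelin basic protein. Oral dosing once daily from day one. Motor dysfunction scored daily on a 0–10 scale, with body weights; paralysis intensity analysed as AUC and average score.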

SMILES | Ki (Cannabinoid receptor 1 [1]) [nM] | Ki (Cannabinoid receptor 2 [2]) [nM] | EC50 (Cannabinoid receptor 1 [3]) [nM] | Kb (Cannabinoid receptor 1 [3]) [nM] | pA2 (Cannabinoid receptor 1 [3]; cho) | EC50 (Cannabinoid receptor 2 [4]) [nM] | Activity (Rattus norvegicus)
CCCCC1=NN(C(=O)N[C@H]2C[C@H]3CC[C@]2(C)C3(C)C)C(C)(C)C1c1ccccc1 (stereo partly specified) | 16.1 | 3.4 | – | – | – | – | –
CCCCCC1=NN(C(=O)NCc2ccccc2)CC1c1ccccc1 (stereo unspecified) | 51 | 260 | 398 | – | – | – | –
CCCCCC1=NN(C(=O)NC2CCCc3ccccc32)CC1c1ccccc1 (stereo unspecified) | 33.1 | 22.5 | – | – | – | – | –
CCCCC1=NN(C(=O)NC(C)(C)c2ccc(F)cc2)CC1c1cccc(F)c1 (stereo unspecified) | 44.9 | 74 | 100 | – | – | – | –
CCCCCC1=NN(C(=O)NC2CCCCCC2)CC1c1ccccc1 (stereo unspecified) | 15.3 | 19.8 | – | – | – | – | –
CCCCCC1=NN(C(=O)N[C@H]2CC3CC[C@]2(C)C3(C)C)CC1c1ccccc1 (single isomer, unassigned) | 46.8 | 36 | 158 | – | – | – | –
CCCCCC1=NN(C(=O)NC2CCCCCCC2)CC1c1ccccc1 (stereo unspecified) | 11.9 | 26.6 | – | – | – | – | –
CCCCCCC(C)(C)c1cc(O)c2c(c1)OC(C)(C)[C@@H]1CCC(=O)C[C@@H]21 [NABILONE] | 5.1 | 17.6 | 3.98 | – | – | – | –
CCCCCC1=NN(C(=O)N[C@H]2C[C@H]3CC[C@]2(C)C3(C)C)CC1c1ccccc1 (stereo in doubt; 9) | 28.5 | 7.4 | 0.631 | 7.94 | – | – | –
CCCCCN1N=C(C(=O)N[C@H]2C[C@H]3CC[C@]2(C)C3(C)C)CC1c1ccccc1 (stereo partly specified) | 4.7 | 20.1 | 5.01 | 7.94 | – | – | –
CCCCCN1N=C(C(=O)N[C@H]2C[C@H]3CC[C@]2(C)C3(C)C)CC1c1ccccc1F (stereo partly specified) | 6.1 | 9.1 | 3.98 | 7.94 | – | – | –
CCCCCC1=NN(C(=O)Nc2cccc3ccccc23)CC1c1ccccc1 (stereo unspecified) | 7.4 | 36.6 | 1580 | – | – | – | –
CCCCCC1=NN(C(=O)NC23CC4CC(CC(C4)C2)C3)CC1c1ccccc1 (stereo unspecified) | 68 | 14.9 | 398 | – | – | – | –
CCCCCC1=NN(C(=O)NC(C)(C)c2ccccc2)CC1c1ccccc1 (stereo unspecified) | 3.26 | 17.6 | 3.98 | – | – | – | –
CCCCCC1=NN(C(=O)NC[C@@H]2CC[C@H]3C[C@@H]2C3(C)C)CC1c1ccccc1 (stereo partly specified) | 15.6 | 13.3 | 2000 | – | – | – | –
CCCCCC1=NN(C(=O)NCC2CCCCC2)CC1c1ccccc1 (stereo unspecified) | 15.3 | 53 | – | – | – | – | –
CCCCCC1=NN(C(=O)NC2C3CC4CC(C3)CC2C4)CC1c1ccccc1 (stereo unspecified) | 6.4 | 6.3 | 25.1 | – | – | – | –
CCCCCC1=NN(C(=O)NCC23CC4CC(CC(C4)C2)C3)CC1c1ccccc1 (stereo unspecified) | 16.1 | – | – | – | – | – | –
CCCCC1=NN(C(=O)NC(C)(C)c2ccccc2)C(C)(C)C1c1ccccc1 (stereo unspecified) | 9 | 11.9 | – | – | – | – | –
CCCCCN1N=C(C(=O)NC(C)(C)c2ccc(F)cc2)CC1c1ccccc1 (stereo unspecified) | 118 | 121 | 3.98 | 7.94 | – | – | –
CCCCCC1=NN(C(=O)c2cccc3ccccc23)CC1c1ccccc1 (stereo unspecified) | 164 | 103 | 31.6 | – | – | – | –
CCCCC1=NN(C(=O)NC(C)(C)c2ccccc2)CC1c1ccccc1 (stereo unspecified) | 14.2 | 35.6 | 3.98 | – | – | – | –
CCCCCC1=NN(C(=O)NC2C[C@H]3CCC2(C)C3(C)C)CC1c1ccccc1 (single isomer, unassigned) | 8.3 | 5.3 | 3.98 | – | 8.1 | 3.16 | Active
CCCCCC1=NN(C(=O)NC2CCCCC2)CC1c1ccccc1 (stereo unspecified) | 52 | 79 | – | – | – | – | –
CCCCCN1N=C(C(=O)NC2C3CC4CC(C3)CC2C4)CC1c1ccccc1 (stereo unspecified) | 9.2 | 7.1 | – | 7.94 | – | – | –
CCCCCC1=NN(C(=O)Nc2ccccc2C(F)(F)F)CC1c1ccccc1 (stereo unspecified) | 70 | 15 | – | – | – | – | –
CCCCC1=NN(C(=O)NC(C)(C)c2ccccc2)CC1c1ccsc1 (stereo unspecified) | 19.3 | 62 | 39.8 | – | – | – | –
CCCCC1=NN(C(=O)NC(C)(C)c2ccc(F)cc2)CC1c1ccccc1F (stereo unspecified) | 32 | 89 | 126 | – | – | – | –
